Data: paper PMC5935540 (Cell, 2018)

How the values were obtained:
[1] = tested on: FK-506 binding protein family members (FKBP) 1A, 2, 3,4, and 5; test: Arrayed affinity-selection/mass spectrometry binding assay, control compound; design: species or system human; settings: control for the binder selection pipeline; FKBP1A highest signal
[2] = tested on: NSCLC cell line panel; test: Cell viability dose response in NSCLC cell line panel; assay type: cell-based, human
Outline: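 Viability read after 72 hrs of exposure to test compound at 5 µM, either alone or with HET-0016 at 100 nM. DMSO-treated cells serve as control.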

[3] = no reference given; cited from earlier work
[4] = target: T1, ABCG2 (Homo sapiens, UniProt Q9UNQ0); test: siRNA depletion of ABCG2 followed by THZ1 treatment; assay type: cell-based; settings: ABCG2 depletion sensitized resistant cells; H157 cells, THZ1 50nM, 72 hrs
T1 sequence (Q9UNQ0 1-655): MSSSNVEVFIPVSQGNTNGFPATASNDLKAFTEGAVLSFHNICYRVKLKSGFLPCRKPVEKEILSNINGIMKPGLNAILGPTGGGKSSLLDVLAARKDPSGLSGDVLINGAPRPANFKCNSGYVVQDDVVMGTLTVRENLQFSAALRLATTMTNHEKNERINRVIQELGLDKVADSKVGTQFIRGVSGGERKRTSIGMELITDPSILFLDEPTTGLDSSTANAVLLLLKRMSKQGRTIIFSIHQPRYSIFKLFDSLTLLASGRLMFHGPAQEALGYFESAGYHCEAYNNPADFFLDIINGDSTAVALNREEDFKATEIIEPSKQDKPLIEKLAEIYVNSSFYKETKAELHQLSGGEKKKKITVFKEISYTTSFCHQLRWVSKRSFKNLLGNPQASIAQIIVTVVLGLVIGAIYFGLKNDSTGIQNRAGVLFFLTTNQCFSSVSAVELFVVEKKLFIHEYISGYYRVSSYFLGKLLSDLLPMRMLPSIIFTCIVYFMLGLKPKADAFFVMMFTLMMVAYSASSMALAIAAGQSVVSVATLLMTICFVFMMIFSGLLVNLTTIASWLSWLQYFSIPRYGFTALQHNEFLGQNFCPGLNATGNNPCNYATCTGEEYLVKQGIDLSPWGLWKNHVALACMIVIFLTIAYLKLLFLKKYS

## C=CC[C@@H]1/C=C(\C)C[C@H](C)C[C@H](OC)[C@H]2O[C@@](O)(C(=O)C(=O)N3CCCC[C@H]3C(=O)O[C@H](/C(C)=C/[C@@H]3CC[C@@H](O)[C@H](OC)C3)[C@H](C)[C@@H](O)CC1=O)[C@H](C)C[C@@H]2OC [FK-506]
[1]
  LC/MS binding signal: strongest signal

## CCCCc1ccc(N=CNO)c(C)c1 [HET0016]
[2]; SW001286 5µM plus HET-0016 100nM, 72 hrs, two sensitive cell lines
  effect on SW001286 toxicity: rescued

## CC(C)Oc1ccc(C(=O)N[C@H](CNC(=O)CN(C)C)Cc2ccc(-c3cn4cccc([C@H](C)O)c4n3)cc2)cc1Cl [SW208097]
[3]
  pharmacokinetics in humans: dose proportional pharmacokinetics
[2]; cell lines with co-occuring mutations in TP53 and KEAP1
  sensitivity (ED50): low nanomolar

## CN(C)C/C=C/C(=O)Nc1ccc(C(=O)Nc2cccc(Nc3ncc(Cl)c(-c4c[nH]c5ccccc45)n3)c2)cc1 [THZ1]
[4]
  efflux transporter substrate status: ABCG2 substrate
